Compound activity (PubChem)
MrgX1 antag: human MrgX1 receptor antagonism, primary screen; MRGX1-HEK293 calcium flux, Fluo-4, BAM8-22 antagonism; hits give low values; B-score at 10 µM; Q96LB2; 310,000 compounds, 1.3% hits; AID 588676;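 active = calcium-response B-score plate-corrected more than 3 library SD below zero, starting fluorescence within 5 deviations, no agonist response on first addition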;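 note: peak minus trough fluorescence over baseline after final BAM8-22 challenge near maximal dose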
Target sequence (Q96LB2 whole entry, looked up): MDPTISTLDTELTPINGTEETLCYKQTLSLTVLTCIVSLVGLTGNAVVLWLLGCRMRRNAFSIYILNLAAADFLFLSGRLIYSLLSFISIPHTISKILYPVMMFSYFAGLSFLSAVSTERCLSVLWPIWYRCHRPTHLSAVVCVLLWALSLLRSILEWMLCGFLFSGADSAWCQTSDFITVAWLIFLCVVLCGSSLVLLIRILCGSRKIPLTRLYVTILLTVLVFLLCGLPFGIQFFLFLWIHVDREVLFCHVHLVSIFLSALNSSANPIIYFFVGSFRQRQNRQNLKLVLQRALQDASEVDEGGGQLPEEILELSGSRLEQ
Lipid droplet: hepatic lipid droplet formation modulation. AML12 mouse hepatocytes, oleate lipid droplets, BODIPY imaging. 240,000 compounds, 0.4% hits. inhibition, % at 6.5 µM;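 active = lipid droplet intensity inhibited by at least 50%, with more than 500 cells counted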
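Material: mouse AML12 hepatocyte cell line, fixed after treatment; Timing: compound with oleate, overnight; Technique: high-content imaging of BODIPY-stained droplets and DAPI nuclei; Probe or stimulus: oleate, 100 µM final; Dosing: compound at 6.5 µM only.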
RGS4 pot: potentiators or activators of RGS4. 310,000 compounds, 0.92% hits. AID 463111. HEK293 M3R/inducible RGS4, carbachol calcium flux Fluo4; hits give low values. B-score at 10 µM;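 active = B-score of the integrated calcium signal more than 4 SD below the library mean, with starting fluorescence not abnormally high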;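 note: negative B-score means reduced calcium response which marks RGS4 activation or potentiation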
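Reagent: ECmax carbachol challenge; Test system: M3R-expressing HEK293 line, RGS4 induced by doxycycline; Schedule: overnight RGS4 induction, 30 min dye load 37 °C, 20 min compound RT; Detection: calcium dye Fluo4 fluorescence; Read-out: Agonist-evoked peak-minus-minimum fluorescence over baseline, integrated ratio, B score.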
MrgX1 ag: activates human MrgX1 receptor signaling; Q96LB2; MrgX1-HEK293 cells, Fluo-4 calcium fluorescence, agonist mode; hits give high values; B-score at 10 µM; 310,000 compounds, 0.44% hits; AID 588627;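 active = calcium response B-score plate-corrected fluorescence ratio at least 3 library SD, with starting fluorescence B-score inside 5 SD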
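System: HEK293 cells stably expressing human MrgX1 receptor; Dosing: test compound in the initial addition of three; Schedule: overnight plating, then 30 min 37 °C plus 30 min room-temperature dye loading; Detection: kinetic calcium dye fluorescence, Fluo-4 NW; Controls: per-plate positive and negative controls for Z′ factor.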
RGS4 inh: inhibitors of human RGS4; P49798; HEK293 M3R/RGS4 inducible, Fluo-4 calcium flux; hits give high values; triggered by carbachol at its EC20; B-score at 10 µM; 310,000 compounds, 0.45% hits; AID 463165;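 active = B-score, a plate-corrected calcium signal, over three deviations above library mean, with baseline fluorescence within five deviations of library mean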;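 note: RGS4 expression induced by doxycycline in cells with stable M3 receptor; B-score is computed from the integrated fluorescence ratio over baseline after carbachol; higher B-score means a larger calcium signal and so more RGS4 inhibition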
Target sequence (P49798 whole entry, looked up): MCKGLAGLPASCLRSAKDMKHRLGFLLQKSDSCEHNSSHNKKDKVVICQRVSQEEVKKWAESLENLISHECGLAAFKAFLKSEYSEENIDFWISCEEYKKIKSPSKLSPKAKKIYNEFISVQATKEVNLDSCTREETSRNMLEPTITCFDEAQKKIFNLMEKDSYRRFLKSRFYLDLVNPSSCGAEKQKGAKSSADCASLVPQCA
MrgX1 PAM: allosterically activates human MrgX1 receptor signaling | 310,000 compounds, 0.63% hits | MrgX1-HEK293, Fluo-4 calcium flux, FDSS; hits give high values | AID 588675 | B-score at 10 µM;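 active = plate-corrected calcium response at least 3 library SD above typical, normal starting fluorescence, not activating the receptor alone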;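 note: compound read alongside a low EC10 to EC30 dose of BAM8-22 agonist; peak minus trough fluorescence over baseline measured at the second addition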
MrgX1 ant reconf: confirmation of human MrgX1 receptor antagonists; remaining BAM8-22 calcium response % of control (hits give low values), % at 10 µM; shares compounds with MrgX1 antag; 2,300 compounds, 19% hits; MrgX1-HEK293, BAM8-22 calcium flux, Fluo-4; hits give low values;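 active = remaining agonist calcium response no higher than 100% minus 3 SD of agonist-only control wells, with starting fluorescence near control levels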;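 note: agonist BAM8-22 given at a near maximal EC90 to ECmax level; peak minus minimum fluorescence divided by baseline after agonist addition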
HEK293 Ca flux: MrgX1 antagonist counter-screen hit in parental HEK293 cells | shares compounds with MrgX1 antag | Fluo-4 calcium fluorescence, FDSS | fluorescence ratio F(max-min)/F0 at 10 µM | 4,000 compounds, 2% hits;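 active = duplicate-averaged calcium fluorescence ratio at least three times the standard deviation of buffer wells, a nonspecific response in parental cells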
HEK293 Ca counter: activity in parental HEK293 cells without MrgX1; 4,000 compounds, 0.4% hits; fluorescence ratio F(max-min)/F0 at 10 µM; parental HEK293 calcium flux, Fluo-4 fluorescence ratio; hits give high values; shares compounds with MrgX1 antag; AID 624114;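 active = calcium fluorescence ratio, averaged over duplicates, at least 3 SD of the buffer-well ratio, meaning a nonspecific response in receptor-free cells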;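 note: untransfected parental HEK293 lacking MrgX1 used as counterscreen for MrgX1 allosteric activators; fluorescence change taken during the second addition on a kinetic imager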
HEK293 Ca cntr2: activity in parental HEK293 cells lacking MrgX1 receptor; AID 624115; 4,000 compounds, 8.7% hits; fluorescence ratio F(max-min)/F0 at 10 µM; Fluo-4 calcium fluorescence (FDSS); hits give high values; shares compounds with MrgX1 antag;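 active = calcium fluorescence ratio at least three times the spread of buffer wells, meaning a non-specific response in parental cells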
A number is an active result; – = inactive; · = no result shown. In the library only some 3.8% were active in any assay of this set; here they are far more common.

SMILES	MrgX1 antag	Lipid droplet	RGS4 pot	MrgX1 ag	RGS4 inh	MrgX1 PAM	MrgX1 ant reconf	HEK293 Ca flux	HEK293 Ca counter	HEK293 Ca cntr2
Cc1[nH]c2ccccc2c1C(=O)CN1CCC(C(N)=O)(N2CCCCC2)CC1	-5.83	·	–	–	–	–	–	–	–	–
O=C(NC1=NCCS1)c1cccc(S(=O)(=O)N2CCc3ccccc32)c1	-4.9	–	–	–	–	–	–	–	–	–
O=C(CSc1ccc2nnc(-c3ccccn3)n2n1)N1CCN(c2ccccc2)CC1	–	·	–	–	–	–	·	·	·	·
COc1ccc(F)c(CN2CCC(n3nccc3NC(=O)C3CCOC3)CC2)c1 (stereo not drawn)	–	–	–	–	–	–	·	·	·	·
CCc1ccc(N(CC)C(=O)Cc2c(C(=O)O)n(C)c3ccccc23)cc1	-6.58	–	–	–	–	–	–	–	–	–
COc1ccc2c(c1)OC(c1ccccc1)(C(F)(F)F)NC2=O (stereo not drawn)	–	–	–	–	–	–	·	·	·	·
C=CCn1c(C(C)C)nc2ccccc21	-6.72	–	–	–	–	–	–	–	–	–
CC1CCN(C(=O)CSc2nc3[nH]ncc3c(=O)[nH]2)CC1	-6.42	–	–	–	–	–	–	–	–	–
Cc1cccc(C)c1N(CC(=O)NCc1ccccc1)C(=O)c1csnn1	–	–	–	–	–	–	·	·	·	·
COc1ccc(NC(=O)/C(C#N)=C\c2ccc(Br)o2)cc1	–	–	–	–	–	–	·	·	·	·
CC(C)[C@H]1COCCS(=O)(=O)N1Cc1ccccc1F	-5.33	·	–	–	–	–	–	–	–	–
COc1cc(SC)ccc1C(=O)Nc1ccc2ncccc2c1	–	–	–	–	–	–	·	·	·	·
O=C1CC(C(=O)O)C2(CCCC2)O1 (stereo not drawn)	-5.2	·	–	–	–	–	–	–	–	–
Cc1ccc(C)c(S(=O)(=O)N2CCN(C(=O)CSC(=S)N3CCCC3)CC2)c1	-5.3	·	–	–	–	–	–	–	–	–
CCc1cc2ccccc2nc1SCC(=O)N1CCN(C(=O)c2ccco2)CC1	·	·	–	·	–	·	·	·	·	·
CC(C)Oc1ccc2c(c1)OC(c1ccccc1)(C(F)(F)F)NC2=O (stereo not drawn)	-5.77	–	–	–	–	–	–	–	–	–
CC(=O)/C(C(=N)N1CCN(Cc2ccccc2)CC1)=C(\C)O	–	–	–	–	–	–	·	·	·	·
Cc1ccc(C)c(S(=O)(=O)N2CCN(C(=O)c3cccnc3)CC2)c1	-11	–	–	–	–	–	–	–	–	–
Cc1cccc2cc(CN(CC3CCCO3)C(=O)c3ccco3)c(=O)[nH]c12 (stereo not drawn)	-8.27	·	–	–	–	–	–	–	–	–
CN(CCCOc1ccccc1Br)Cc1ccccc1	-6	–	–	–	–	–	–	–	–	–
CC(=O)OC1COC(N2CCc3cc(Br)c([N+](=O)[O-])cc32)C(OC(C)=O)C1OC(C)=O (stereo not drawn)	–	–	–	–	–	–	·	·	·	·
COc1ccccc1CNC(=O)COc1cc2c(c3oc(=O)cc(C)c13)CCC(C)(C)O2	-7.6	–	–	–	–	–	62%	–	–	–
CCCCN(C(=O)c1cccc(S(=O)(=O)N2CCN(C)CC2)c1)c1c(N)n(CCC)c(=O)[nH]c1=O	-14.9	·	–	–	–	–	–	–	–	–
Cc1ccc(S(=O)(=O)NCCc2cn3nc(C)c(C)nc3n2)cc1C	–	–	–	–	–	–	·	·	·	·
O=C1CCNCCN1[C@H](CO)c1ccccc1	–	·	–	–	–	–	·	·	·	·
SMILES	MrgX1 antag	Lipid droplet	RGS4 pot	MrgX1 ag	RGS4 inh	MrgX1 PAM	MrgX1 ant reconf	HEK293 Ca flux	HEK293 Ca counter	HEK293 Ca cntr2
C=CCn1c(C(O)c2ccccc2)nc2ccccc21 (stereo not drawn)	–	–	–	–	–	–	·	·	·	·
O=C(Nc1ccc(F)cc1F)c1cc(-c2ccco2)on1	–	·	–	–	–	–	·	·	·	·
CC(=O)COC(=O)C1=NN(c2ccccc2)C(=O)CC1	–	–	–	–	–	–	·	·	·	·
CC(C)S(=O)(=O)c1ccc(C(=O)Nc2ccc(F)cc2F)cn1	-5.85	–	–	–	–	–	–	–	–	–
Cc1cccc(NC(=O)c2cc(S(=O)(=O)N3CCCC3)cn2C)c1	–	–	–	–	–	–	·	·	·	·
CCOC(=O)Cc1nnc(Nc2cccc(O)c2)c2ccccc12	-6.3	–	–	–	–	–	–	–	–	–
CCOC(=O)CNC(=O)CSc1ncnc2c1cnn2-c1ccc(C)cc1	–	·	–	–	–	–	·	·	·	·
O=S1(=O)N=C2CCCCCN2C(c2ccccc2)N1 (stereo not drawn)	-4.62	–	–	–	–	–	85.2%	–	–	–
Cc1ccc(N(C(=O)Cn2nnc(-c3ccc(F)cc3)n2)C(CC(C)C)C(=O)NCC2CCCO2)cc1 (stereo not drawn)	–	·	–	–	–	–	·	·	·	·
N#C/C(=C\c1cccn1-c1ccccc1)C(=O)NC1CCCCC1	–	–	–	–	–	–	·	·	·	·
CCC(=O)C1CCCN(C(=O)CCc2nnc(-c3ccc(C(C)=O)s3)o2)C1 (stereo not drawn)	–	–	–	–	–	–	·	·	·	·
CCN1CCCC1CNC(=O)c1cc(NC(C)=O)c(N(C)C)cc1OC (stereo not drawn)	-6.5	·	–	–	–	–	–	–	–	–
Cc1cc2cc3c(cc2nc1SCC(=O)N1c2ccccc2CC1C)OCO3 (stereo not drawn)	-5	–	–	–	–	–	84%	–	–	–
CC1(C)NC(=O)N(CC(=O)N2CCN(c3cccc(C(F)(F)F)c3)CC2)C1=O	-6.5	·	–	–	–	–	67%	–	–	–
Cc1ccc(-c2[nH]ncc2C(=O)c2ccccc2C)c(O)c1	–	–	–	–	–	–	·	·	·	·
Cc1cc(C(=O)NCC(c2cccs2)N2CCOCC2)ccc1[N+](=O)[O-] (stereo not drawn)	–	–	–	–	–	–	·	·	·	·
CC(=O)c1ccc(OCC(O)CN2CCN(CCO)CC2)cc1 (stereo not drawn)	–	–	–	–	–	–	·	·	·	·
